# Test results published in ChEMBL document CHEMBL1121516, “Synthesis and biological activity of fluoroalkylamine derivatives of narcotic analgesics” (J Med Chem, 1980).
# Activity calls are given as the source filed them. The calls are words filed in the database; no cut-off is given here.
# What was measured:
# [1] = test system: Rattus norvegicus; assay: Serum citrate level when administered intraperitoneally at dose 12.5 mg/kg in 5 rats; assay type: functional, organism-based; set-up: dose 12.5 mg/kg
# Method in brief: (§1)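 Male Sprague–Dawley rats (200–225 g), dosed ip. Blood centrifuged to obtain serum, and citrate measured by the Camp and Farmer procedure. Values reported as mg/mL with SE.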
# [2] = […] (pKa) value was evaluated; assay type: physicochemical
# Method in brief: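 pKa by potentiometric titration in distilled water at 24 °C. Compound dissolved at 5 to 7.5×10^-3 M and titrated with 0.1039 M NaOH, with pH change followed on a pH meter. Each compound run in triplicate.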
# [3] = organism: Cavia porcellus; assay: Agonist potency evaluated in the guinea pig ileum; assay type: functional
# [4] = organism: Mus musculus; assay: (§2) Antagonist potency was evaluated in the mouse vas deferens relative to naloxone = 1; assay type: functional
# [5] = organism: Mus musculus; assay: Analgesic activity determined in the mouse hot plate test expressed as ED50; Range is 6.3-14.8; assay type: functional
# [6] = organism: Mus musculus; assay: Equilibrium dissociation constant (Ke) against response produced by normorphine in the mouse vas deferens; assay type: functional
# [7] = molecular target: T1, Opioid receptors; mu/kappa/delta (Homo sapiens, UniProt P41145+P41143+P35372); assay: Inhibition of Opioid receptors with [3H]naloxone binding in the absence of NaCl; assay type: protein assay, Cavia porcellus
# [8] = molecular target: T1, Opioid receptors; mu/kappa/delta; assay: Inhibition of Opioid receptors binding by inhibiting specific [3H]naloxone binding by 50% in the presence of 100 mM NaCl; assay type: protein assay, Cavia porcellus
# [9] = organism: Cavia porcellus; assay: Inhibitory Dose required to reduce electrically stimulated contractions by 50% in guinea pig ileum; assay type: functional; conditions: read-out: ID50 (the source's name)
# [10] = organism: Cavia porcellus; assay: Agonist potency was evaluated in the guinea pig ileum; assay type: functional
# [11] = organism: Cavia porcellus; assay: Inhibitory Dose required to reduce electrically stimulated contractions by 50% in guinea pig ileum; I = Infinite; assay type: functional
# [12] = organism: Mus musculus; assay: Analgesic activity determined in the mouse hot plate test expressed as ED50; Range is 6.4-12.8; assay type: functional
# [13] = test system: Rattus norvegicus; assay: Serum citrate level when administered intraperitoneally at dose 45 mg/kg in 7 rats; assay type: functional, organism-based; set-up: dose 45 mg/kg; method in brief: as §1
# [14] = organism: Cavia porcellus; assay: as §2; assay type: functional
# [15] = organism: Mus musculus; assay: Analgesic activity determined in the mouse hot plate test expressed as ED50; I = inactive at 40; assay type: functional, organism-based
# [16] = organism: Mus musculus; assay: Analgesic activity determined in the mouse hot plate test expressed as ED50
# [17] = organism: Mus musculus; assay: Analgesic activity determined in the mouse hot plate test expressed as ED50; value ranges from 12.7-29.8; assay type: functional
# [18] = test system: Rattus norvegicus; assay: Serum citrate level when administered intraperitoneally at dose 40 mg/kg in 6 rats; assay type: functional, organism-based; set-up: dose 40 mg/kg; method in brief: as §1
# [19] = organism: Mus musculus; assay: Analgesic activity determined in the mouse hot plate test expressed as ED50; IA means in active to 100; assay type: functional, organism-based
# [20] = organism: Mus musculus; assay: Analgesic activity determined in the mouse hot plate test expressed as ED50; Range is 17.8-72.1; assay type: functional
# [21] = organism: Mus musculus; assay: Analgesic activity determined in the mouse hot plate test expressed as ED50; value ranges from 3.2-6.1; assay type: functional
SMILES,pKa [2],IC50 [7] [nM],IC50 [8] [nM],also measured
O=C(O)CF,–,–,–,Level [1]: 132 mg/mL
CS(=O)(=O)O.C[C@H]1C2Cc3ccc(O)cc3[C@@]1(C)CCN2CC(F)F,6.52,1000,1150,Agonist potency [3]: 0.16; Antagonist potency [4]: 0.001; ED50 [5]: 9.7 mg/kg; Ke [6]: 2930 nM; IC50 [9]: 453 nM
CS(=O)(=O)O.C[C@H]1C2Cc3ccc(O)cc3[C@@]1(C)CCN2CCF,8.35,50,100,Agonist potency [10]: 0; ID50 [11]: inactive; ED50 [12]: 9.16 mg/kg; Level [13]: 121 mg/mL
CS(=O)(=O)O.C[C@H]1C2Cc3ccc(O)cc3[C@@]1(C)CCN2CC(F)(F)F,4.56,1700,2500,Agonist potency [14]: 0; ED50 [15]: inactive
CN1CC[C@]23c4c5ccc(O)c4O[C@H]2[C@@H](O)C=C[C@H]3[C@H]1C5 [MORPHINE],–,–,–,ED50 [16]: 1.2 mg/kg
CCOC(=O)C1(c2ccccc2)CCN(CCF)CC1.Cl,7.43,20000,64000,ED50 [17]: 19.4 mg/kg; Level [18]: 81 mg/mL
CCOC(=O)C1(c2ccccc2)CCN(CC(F)F)CC1.Cl,5.23,85000,110000,ED50 [19]: inactive
CCOC(=O)C1(c2ccccc2)CCN(CC(F)(F)F)CC1.Cl,3.13,10000,60000,ED50 [19]: inactive
CCN1CC[C@]2(C)c3cc(O)ccc3CC1[C@@H]2C.CS(=O)(=O)O,9.42,180,200,ED50 [20]: 44.7 mg/kg
CCOC(=O)C1(c2ccccc2)CCN(CC)CC1.Cl,9.03,5000,120000,ED50 [21]: 4.4 mg/kg
